Laboratory results as given in ChEMBL document CHEMBL1649424, “Design, synthesis, and biological activity of novel 5-((arylfuran/1H-pyrrol-2-yl)methylene)-2-thioxo-3-(3-(trifluoromethyl)phenyl)thiazolidin-4-ones as HIV-1 fusion inhibitors targeting gp41” (J Med Chem, 2011).

Assays:
[1] = Selectivity index, ratio of CC50 for human MT2 cells to EC50 for HIV1 3B infected in human MT2 cells; assay type: toxicity, cell-based; conditions: MT2 cells (CC50) and HIV1 3B infected MT2 cells (EC50)
How it was run: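 Selectivity index taken as MT-2 CC₅₀ (XTT, 4 days) divided by EC₅₀ against HIV-1 IIIB infection (p24 ELISA).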

[2] = Cytotoxicity against human MT2 cells after 4 days by XTT assay; assay type: cell-based
How it was run: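 Cells (5 × 10⁵/mL) mixed with equal volume of compound at graded concentrations and held 4 days at 37 °C. XTT (1 mg/mL) containing 0.02 μM phenazine methosulphate added, then 4 h at 37 °C. Absorbance read at 450 nm. CC₅₀ by CalcuSyn.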

[3] = tested on: Human immunodeficiency virus 1; assay: Antiviral activity against HIV1 3B infected in human MT2 cells assessed as inhibition viral p24 antigen production after 4 days by ELISA; assay type: functional, organism-based; conditions: Human immunodeficiency virus 1, 3B, MT2, 96 h
[4] = tested on: Human immunodeficiency virus 1; assay: Antiviral activity against HIV1 isolate 92US657 infected in human MT2 cells assessed as inhibition viral p24 antigen production after 4 days by ELISA; assay type: functional, organism-based; conditions: Human immunodeficiency virus 1, isolate 92US657, MT2, 96 h

What does the source list for `O=C(O)c1cccc(-c2ccc(/C=C3\SC(=S)N(CCc4ccccc4)C3=O)o2)c1F`?
selectivity ratio [1]: 194; CC50 at 96 h [2]: 28100 nM; EC50 [3]: 145 nM; EC50 [4]: 1080 nM

What does the source list for `O=C(O)c1cccc(-c2ccc(/C=C3\SC(=S)N(CCc4ccccc4)C3=O)o2)c1O`?
selectivity ratio [1]: 269; CC50 at 96 h [2]: 16400 nM; EC50 [3]: 61 nM; EC50 [4]: 477 nM

With `O=C(O)c1cccc(-c2ccc(/C=C3\SC(=S)N(CCc4ccccc4)C3=O)o2)c1Cl` as the molecule, how does the selectivity ratio [1] read?
The selectivity ratio was 411.

And the CC50 at 96 h [2]?
Its CC50 at 96 h is 30400 nM.

And the EC50 [3]?
Its EC50 is 74 nM.

What about the EC50 [4] of the same molecule?
The EC50 was 521 nM.
